{"source": "ChEMBL document CHEMBL3271965", "about": "“Synthesis and anti-DNA -virus activity of the 5'-monophosphate and the cyclic 3',5'-monophosphate of 9-(beta-D-xylofuranosyl) guanine” (J Med Chem, 1976)", "key": {"[1]": {"system": "Human alphaherpesvirus 1", "test": "Antiviral activity against Herpesvirus 1 infected in human KB cells assessed as virus-induced cytopathic effect after 72 hrs", "format": "functional", "conditions": "Human alphaherpesvirus 1, 72 h", "procedure,_shortened": "(§1)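 KB (human nasopharyngeal carcinoma) monolayers, 18-24 h old, infected with 320 CCID₅₀ of herpes virus type 1 or type 2. Compound added within 15 min at half-log dilutions from 1000 to 1 μg/ml. Incubated 72 h at 37°. CPE scored microscopically 0-4. Virus rating is the summed (virus control − treated) CPE differences across drug levels, halved at levels showing partial toxicity.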"}, "[2]": {"system": "Human alphaherpesvirus 2", "test": "Antiviral activity against Herpesvirus 2 infected in human KB cells assessed as virus-induced cytopathic effect after 72 hrs", "format": "functional, organism-based", "procedure,_shortened": "as §1"}, "[3]": {"system": "Vaccinia virus", "test": "Antiviral activity against Vaccinia virus infected in human KB cells assessed as virus-induced cytopathic effect after 72 hrs", "format": "functional, organism-based", "conditions": "Orthopoxvirus vaccinia"}, "[4]": {"test": "Cytotoxicity against human KB cells after 72 hrs", "format": "cell-based"}, "[5]": {"system": "Human alphaherpesvirus 1", "test": "Antiviral activity against Herpesvirus 1 123 infected in Swiss mouse assessed as increase in survival at MTD, ic administered as single dose 6 hrs post infection relative to control", "format": "functional, organism-based", "procedure,_shortened": "(§2)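 18-20-g Swiss mice inoculated intracerebrally with an LD₇₅ of herpes virus type 1 strain 123 to induce encephalitis. One intracerebral drug treatment given 6 h after virus inoculation. Survivors counted against untreated infected controls.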"}, "[6]": {"system": "Human alphaherpesvirus 1", "test": "Antiviral activity against Herpesvirus 1 123 infected in Swiss mouse assessed as increase in survival at 0.31 to 1.25 mg/kg, ic administered as single dose 6 hrs post infection relative to control", "format": "functional, organism-based", "procedure,_shortened": "as §2"}, "[7]": {"test": "Therapeutic index, ratio of MTD for Swiss mouse to MID for Herpesvirus 1 123 infected in Swiss mouse", "conditions": "read-out: TI", "procedure,_shortened": "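Therapeutic index = maximum tolerated dose / minimum inhibitory dose, based on survivors/total among treated infected mice. The ic regimen was a single MTD dose at 6 h post-inoculation. The ip regimen was b.i.d. ×9 from 4 h. Uninfected toxicity controls were run alongside.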"}, "[8]": {"system": "Mus musculus", "test": "Toxicity in Swiss mouse assessed as weight loss at 52 mg/kg/day, ip", "format": "organism-based", "design": "route intraperitoneal", "conditions": "in vivo", "procedure,_shortened": "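Uninfected toxicity-control Swiss mice (18-20 g) dosed intraperitoneally b.i.d. ×9 at 104 or 52 mg/kg/day, in parallel with the infected groups. Body weight and survivors/total recorded.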"}, "[9]": {"system": "Human alphaherpesvirus 1", "test": "Antiviral activity against Herpesvirus 1 123 infected in Swiss mouse assessed as increase in survival at 52 mg/kg/day, ip", "format": "functional, organism-based", "procedure,_shortened": "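Encephalitis induced in 18-20-g Swiss mice by intracerebral LD₇₅ of herpes virus type 1 strain 123. Drug given intraperitoneally b.i.d. ×9 starting 4 h post-inoculation at 104, 52 or 26 mg/kg/day, with saline controls. Survivors/total compared by Fisher's exact test; survival time compared by t test.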"}, "[10]": {"system": "Human alphaherpesvirus 1", "test": "Antiviral activity against Herpesvirus 1 123 infected in Swiss mouse assessed as increase in survival time at 26 mg/kg/day, ip relative to control", "format": "functional, organism-based", "procedure,_shortened": "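Dosed intraperitoneally b.i.d. for 9 days, starting 4 h after virus inoculation. Infected animals were compared with saline controls. Survival time was assessed by t test.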"}}, "note": "Activity calls are given as the source filed them. The calls are words filed in the database; no cut-off is given here."}
{"molecule": "Nc1nc(O)c2ncn([C@@H]3O[C@H](COP(=O)(O)O)[C@H](O)[C@H]3O)c2n1", "values": [{"measurement": "MIC", "setting": "[1]", "value": 10, "unit": "µg/mL"}, {"measurement": "Activity", "setting": "[2]", "value": "Active"}, {"measurement": "Activity", "setting": "[3]", "value": "inactive"}, {"measurement": "MCC at 72 h", "setting": "[4]", "value": 3.2, "unit": "µg/mL"}, {"measurement": "Activity", "setting": "[5]", "value": "Active"}]}
{"molecule": "Nc1nc2c(ncn2[C@@H]2O[C@@H]3COP(=O)(O)O[C@@H]3[C@H]2O)c(=O)[nH]1", "values": [{"measurement": "MIC", "setting": "[1]", "value": 32, "unit": "µg/mL"}, {"measurement": "Activity", "setting": "[2]", "value": "Active"}, {"measurement": "Activity", "setting": "[3]", "value": "inactive"}, {"measurement": "MCC at 72 h", "setting": "[4]", "value": 32, "unit": "µg/mL"}, {"measurement": "Activity", "setting": "[5]", "value": "Active"}, {"measurement": "Activity", "setting": "[6]", "value": "Active"}, {"measurement": "selectivity ratio", "setting": "[7]", "value": "≥ 4"}, {"measurement": "Activity", "setting": "[8]", "value": "Toxic"}, {"measurement": "Activity", "setting": "[9]", "value": "Active"}, {"measurement": "Survival", "setting": "[10]", "value": "Active"}]}
{"molecule": "Nc1nc2c(ncn2[C@@H]2O[C@H](CO)[C@H](O)[C@H]2O)c(=O)[nH]1", "values": [{"measurement": "MCC at 72 h", "setting": "[4]", "value": 10, "unit": "µg/mL"}]}
{"molecule": "Nc1nc(O)c2ncn([C@@H]3O[C@H](CO)[C@H](O)[C@H]3O)c2n1", "values": [{"measurement": "MIC", "setting": "[1]", "value": 10, "unit": "µg/mL"}, {"measurement": "Activity", "setting": "[2]", "value": "Active"}, {"measurement": "Activity", "setting": "[3]", "value": "inactive"}, {"measurement": "Activity", "setting": "[5]", "value": "Active"}]}
{"molecule": "Nc1ncnc2c1ncn2[C@@H]1O[C@H](CO)[C@@H](O)[C@@H]1O", "note": "[VIDARABINE]", "values": [{"measurement": "MIC", "setting": "[1]", "value": 3.2, "unit": "µg/mL"}, {"measurement": "Activity", "setting": "[2]", "value": "Active"}, {"measurement": "Activity", "setting": "[3]", "value": "Active"}, {"measurement": "MCC at 72 h", "setting": "[4]", "value": 3.2, "unit": "µg/mL"}, {"measurement": "Activity", "setting": "[5]", "value": "Active"}]}
